Results gathered from unrelated publications.
Compare with care: the assays were run in different laboratories.
Target: Dual serine/threonine and tyrosine protein kinase (DSTYK, Homo sapiens, UniProt Q6XUX3)
Residues used in one study (Q6XUX3 1-929): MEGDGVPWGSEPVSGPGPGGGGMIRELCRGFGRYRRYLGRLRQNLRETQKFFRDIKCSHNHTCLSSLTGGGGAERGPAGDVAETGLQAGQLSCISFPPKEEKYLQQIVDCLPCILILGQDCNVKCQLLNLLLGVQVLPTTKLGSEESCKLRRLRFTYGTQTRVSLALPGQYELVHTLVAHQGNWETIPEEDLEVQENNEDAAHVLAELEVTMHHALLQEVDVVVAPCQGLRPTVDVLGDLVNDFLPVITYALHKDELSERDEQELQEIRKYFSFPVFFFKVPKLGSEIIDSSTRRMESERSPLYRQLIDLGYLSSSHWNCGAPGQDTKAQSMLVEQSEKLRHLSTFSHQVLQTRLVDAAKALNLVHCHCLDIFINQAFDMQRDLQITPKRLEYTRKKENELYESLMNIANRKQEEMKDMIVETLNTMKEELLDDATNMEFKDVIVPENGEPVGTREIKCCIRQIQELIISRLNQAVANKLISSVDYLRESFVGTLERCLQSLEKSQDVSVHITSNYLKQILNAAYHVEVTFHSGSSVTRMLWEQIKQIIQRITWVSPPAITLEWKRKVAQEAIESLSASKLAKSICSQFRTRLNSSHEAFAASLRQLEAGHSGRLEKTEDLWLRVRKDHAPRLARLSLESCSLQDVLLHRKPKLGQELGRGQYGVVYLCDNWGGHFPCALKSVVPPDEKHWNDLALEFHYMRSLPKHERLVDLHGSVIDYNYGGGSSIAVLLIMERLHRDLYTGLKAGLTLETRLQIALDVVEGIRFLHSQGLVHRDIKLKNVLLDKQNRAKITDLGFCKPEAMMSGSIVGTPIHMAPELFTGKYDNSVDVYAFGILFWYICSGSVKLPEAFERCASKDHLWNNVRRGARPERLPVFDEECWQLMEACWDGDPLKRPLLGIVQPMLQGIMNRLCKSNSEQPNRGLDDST

SMILES	assay	setting	remaining binding
O=C(NCc1ncc(C(F)(F)F)cc1Cl)c1ccc2c(c1)C1(CCS(=O)(=O)CC1)[C@@H](C1CC1)N2S(=O)(=O)c1ccc(F)cc1	cell-free assay, competition with immobilised ligand	1 µM	78%
C[C@@H]1CCN(c2nccc(-c3cnn4ncccc34)n2)C1	binding	1 µM	77%
C[C@@H](c1ccc(-n2cnc3c(N)ncnc32)cc1)N1CCc2nn(C)c(Cc3ccccc3)c2C1=O	binding, competition with immobilised ligand	0.1 µM	58%
CN(C)c1nccc(-c2cnn3ncccc23)n1	binding	1 µM	96%
O=C1CCc2cc(Nc3cc(OC4CCOCC4)c([N+](=O)[O-])cc3Cl)ccc2N1	cell-free assay, competition with immobilised ligand	1 µM	90%
COc1cnc(Nc2cccc(S(N)(=O)=O)c2)nc1N1CCN(c2ccccc2)CC1	binding, competition with immobilised ligand	1 µM	100%
O=C(NCC1CCOCC1)c1n[nH]cc1NC(=O)c1c(F)cccc1F	binding, competition with immobilised ligand	1 µM	86%
CCOC(=O)c1cc2cc(-c3cc(C(=O)NCc4ccc(C(=O)O)cc4)nn3C)ccc2[nH]1	cell-free assay, competition with immobilised ligand	0.1 µM	69%
C=CC(=O)N1CCC(C(=O)NCC(=O)N2CCN(c3nc(-c4cnc(N)nc4C(F)F)nc(N4CCOCC4)n3)CC2)CC1	binding, competition with immobilised ligand	1 µM	72%
COc1ccnn2ncc(-c3ccnc(N(C)C)n3)c12	binding	1 µM	100%
O=C(c1ccc(Nc2ncc(Cl)c(-c3cc4ccccc4s3)n2)cc1)N1CCC(N2CCCC2)CC1	binding, competition with immobilised ligand	1 µM	32%
CC(C)(O)c1cncc(-c2nc3ccc(F)cc3n2C2CC2)c1	cell-free assay, competition with immobilised ligand	1 µM	100%
CN(C)c1ncc(F)c(-c2cnn3ncccc23)n1	binding	1 µM	69%
COc1ncc2cc3ccccc3nc2c1C#N	cell-free assay, competition with immobilised ligand	5 µM	100%
O=C(NCCCN1CCOCC1)c1ccc(Nc2nccc(-c3cc4ccccc4s3)n2)cc1	binding, competition with immobilised ligand	1 µM	76%
CN(CCCC(F)(F)F)c1nccc(-c2cnn3ncccc23)n1	binding	1 µM	88%
CN(C)c1ncnc(-c2ccc3nc(Nc4cc(CN5CCN(C(=O)CC(F)(F)F)CC5)ccn4)[nH]c3c2)c1Cl	cell-free assay, competition with immobilised ligand	1 µM	95%
F[C@@H]1CCN(c2nccc(-c3cnn4ncccc34)n2)C1	binding	1 µM	100%
O=C(NCCCN1CCOCC1)c1ccc(Nc2ncc(Cl)c(-c3ccc(Cl)s3)n2)cc1	binding, competition with immobilised ligand	1 µM	89%
c1cncc(-c2cccc(Nc3nccc(NC4CCCCC4)n3)c2)c1	binding, competition with immobilised ligand	10 µM	75%
CN(C)C(=O)Cn1cc(-c2nc(C3(c4ccc(-c5cnc(N)nc5)cc4)CC3)no2)cn1	cell-free assay, competition with immobilised ligand	1 µM	94%
N[C@H]1CCN(c2nccc(-c3cnn4ncccc34)n2)C1	binding	1 µM	100%
